In ChEMBL document CHEMBL4627325, “Rational modifications, synthesis and biological evaluation of new potential antivirals for RSV designed to target the M2-1 protein” (Bioorg Med Chem, 2020) one finds EC50 and CC50 data, which are given here for 18 compounds.

Data set [1] relates to Human orthopneumovirus. Nature of the data set: Antiviral activity against Respiratory syncytial virus A strain Long infected in Hep2 cells assessed as reduction in virus-induced cytopathic effect after 5 days by microscopic analysis. In kind it is functional, organism-based. To be noted: HEp-2, 120 h. In short, it runs like this: (§1)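 HEp-2 cells seeded 5×10^3/well in DMEM with 2% heat-inactivated FBS and 1% NEAA, 37°C, 5% CO₂; next day medium replaced with 1:2 serial dilutions of compound (eight concentrations, 0.7-100 μM) and infected with RSV-A Long or RSV-B Wash at moi 0.01 CCID₅₀/cell. CPE scored microscopically (0–5) at day 5; EC₅₀ by logarithmic interpolation as 50% protection; mean of ≥2 independent experiments.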

Data set [2] has as its system Human orthopneumovirus. The data set can be described thus: Antiviral activity against Respiratory syncytial virus B infected in Hep2 cells assessed as reduction in virus-induced cytopathic effect after 5 days by microscopic analysis. Conditions: HEp-2, 120 h. The format is functional, organism-based. A digest of the protocol:
as §1

Data set [3] can be described thus: Cytotoxicity against human Hep2 cells assessed as reduction in cell viability measured after 5 days by MTS assay. The format is cell-based. Conditions: HEp-2 cells. A digest of the protocol:
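Uninfected HEp-2 cultures set up as for the antiviral assay (5×10^3 cells/well, DMEM with 2% FBS and 1% NEAA, 37°C, 5% CO₂) and treated with serial 1:2 compound dilutions; metabolic activity quantified at day 5 by MTS readout to give CC₅₀; mean of ≥2 independent experiments.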

For `O=S(=O)(c1ccccc1)N1CCN(C(=S)SCc2nc3ccccc3s2)CC1`, the EC50 in the data set on Human orthopneumovirus [1] worked out at 35.3 µM; in the data set on Human orthopneumovirus [2], 12.5 µM. In addition, in data set [3], the CC50 at 120 h is over 100 µM.
The corresponding values for `S=C(SCc1nc2ccccc2s1)N1CCN(Cc2ccccc2)CC1` are 8.3 µM, 3.9 µM and over 100 µM.
Take `COc1ccc(CN2CCN(C(=S)SCc3nc4ccccc4s3)CC2)cc1`: in the data set with Human orthopneumovirus [2], the EC50 was 3 µM. In data set [3], the CC50 at 120 h was over 100 µM.
Taken in the same sequence, the figures for `CC(C)(C)c1ccc(CN2CCN(C(=S)SCc3nc4ccccc4s3)CC2)cc1` were 2.2 µM and 71.7 µM.
For `Cc1ccc(CN2CCN(C(=S)SCc3nc4ccccc4s3)CC2)c(C)c1`, the EC50 in the data set on Human orthopneumovirus [1] amounted to 4.97 µM. Moreover, the CC50 at 120 h in data set [3] is over 100 µM.
Consider `Cc1cccc(CN2CCN(C(=S)SCc3nc4ccccc4s3)CC2)c1`, for which the EC50 with Human orthopneumovirus [1] was 11.8 µM; in the data set with Human orthopneumovirus [2], 3 µM. For the same compound, in data set [3], the CC50 at 120 h was over 100 µM.
Taken in the same sequence, the figures for `FC(F)(F)c1cccc(CN2CCN(C(=S)SCc3nc4ccccc4s3)CC2)c1` were 3.3 µM, 3.8 µM and over 100 µM.
For the compound `O=C(c1ccccc1)N1CCN(C(=S)SCc2nc3ccccc3s2)CC1`, the EC50 in the data set with Human orthopneumovirus [1] was 44.1 µM; in the data set on Human orthopneumovirus [2], 24.8 µM. Moreover, the CC50 at 120 h in data set [3] amounted to 45 µM.
Consider `S=C(SCc1nc2ccccc2s1)N1CCN(c2ccccc2)CC1`, for which the EC50 is 4.4 µM in the data set with Human orthopneumovirus [1] and 1.3 µM with Human orthopneumovirus [2]. Besides, in data set [3], the CC50 at 120 h was over 100 µM.
`Cc1ccc(CN2CCN(C(=S)SCc3nc4ccccc4s3)CC2)cc1`: the EC50 in the data set on Human orthopneumovirus [2] is 1.32 µM. Also, in data set [3], the CC50 at 120 h was over 100 µM.
As for `Cc1ccccc1CN1CCN(C(=S)SCc2nc3ccccc3s2)CC1`, the EC50 in the data set on Human orthopneumovirus [1] is 10.4 µM; in the data set with Human orthopneumovirus [2] it was 20.6 µM. For the same compound, in data set [3], the CC50 at 120 h is over 100 µM.
Taken in the same sequence, the figures for `COC(=O)c1ccc(CN2CCN(C(=S)SCc3nc4ccccc4s3)CC2)cc1` were 14.8 µM, 3.9 µM and over 100 µM.
With `Cc1cc(C)c(CN2CCN(C(=S)SCc3nc4ccccc4s3)CC2)c(C)c1`, the EC50 was 42.2 µM with Human orthopneumovirus [1] and 20.6 µM in the data set with Human orthopneumovirus [2]. Besides, the CC50 at 120 h in data set [3] was over 100 µM.
Taken in the same sequence, the figures for `Fc1ccc(CN2CCN(C(=S)SCc3nc4ccccc4s3)CC2)cc1` were 4.4 µM, 2.5 µM and over 100 µM.
Regarding `CCOC(=O)c1ccc(CN2CCN(C(=S)SCc3nc4ccccc4s3)CC2)cc1`, the EC50 in the data set with Human orthopneumovirus [1] worked out at 40.8 µM; in the data set with Human orthopneumovirus [2], 4 µM. In addition, the CC50 at 120 h in data set [3] is over 100 µM.
Regarding `FC(F)(F)c1ccc(CN2CCN(C(=S)SCc3nc4ccccc4s3)CC2)cc1`, in the data set with Human orthopneumovirus [1], the EC50 worked out at 3.31 µM. Moreover, the CC50 at 120 h in data set [3] is over 100 µM.
Taken in the same sequence, the figures for `S=C(SCc1nc2ccccc2s1)N1CCN(CCc2ccccc2)CC1` were 7.7 µM and over 100 µM.
For the compound `Nc1ccn([C@@H]2O[C@@](CO)(CCl)[C@@H](O)[C@H]2F)c(=O)n1` [ALS-8112], the EC50 in the data set with Human orthopneumovirus [1] and in the data set with Human orthopneumovirus [2] was 2.6 µM in each case. In addition, in data set [3], the CC50 at 120 h was over 100 µM.
